Bioassay records: PubChem, several laboratories
PAFAH1B2 inh: inhibitors of human PAFAH1B2; P68402; recombinant PAFAH1B2, FP-rhodamine activity probe, fluorescence polarization; inhibition, % at 3.39 µM; 1.2% of 340,000 active; AID 492953;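 active = inhibition above the mean of all tested compounds plus 3 SD, cut at about 24% in these data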
pPAFAH FP inh: pPAFAH (human) enzyme inhibition. recombinant pPAFAH, FP-rhodamine probe fluorescence polarization. AID 463082. 1.5% of 330,000 active. inhibition, % at 3.39 µM;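 active = inhibition above the mean inhibition across the screen plus 3 SD, cut at about 25% in these data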;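 note: inhibitors block binding of the rhodamine activity-based probe so polarization drops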
PAFAH1B3 FP inh: blocks human PAF acetylhydrolase 1B catalytic subunit 3. Q15102. recombinant PAFAH1B3, FP-rhodamine probe, fluorescence polarization. inhibition, % at 3.39 µM. 0.28% of 340,000 active;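 active = inhibition above the screen-wide average of all tested compounds plus 3 SD, cut at about 25% in these data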
Target sequence (Q15102 whole entry, looked up): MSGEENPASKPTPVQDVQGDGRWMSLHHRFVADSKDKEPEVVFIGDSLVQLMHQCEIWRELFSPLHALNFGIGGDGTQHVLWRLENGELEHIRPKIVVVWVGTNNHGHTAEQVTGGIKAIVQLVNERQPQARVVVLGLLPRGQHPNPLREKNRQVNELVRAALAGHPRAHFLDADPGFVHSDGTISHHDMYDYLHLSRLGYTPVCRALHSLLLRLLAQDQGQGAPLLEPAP
NR3A LBD binder: modulates the human NR3A ligand-binding domain; NR3A LBD differential scanning fluorimetry, Tm shift; 0% = protein alone, 100% = glycine-bound protein; Tm shift relative to glycine control, % at 25 µM; AID 1259313; 2.5% of 340,000 active;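 active = melting temperature shift of at least 10% of the positive control shift, at one fixed dose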
UCH37 inh: human UCH37 deubiquitinating enzyme inhibition; Q9Y5K5; purified proteasome/UCH37, Ub-AMC cleavage fluorescence; inhibition, % (concentration not given with the values); 0.33% of 330,000 active; AID 588478;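 active = mean inhibition over replicate wells above about 20%, limit read from the data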
Target sequence (Q9Y5K5 whole entry, looked up): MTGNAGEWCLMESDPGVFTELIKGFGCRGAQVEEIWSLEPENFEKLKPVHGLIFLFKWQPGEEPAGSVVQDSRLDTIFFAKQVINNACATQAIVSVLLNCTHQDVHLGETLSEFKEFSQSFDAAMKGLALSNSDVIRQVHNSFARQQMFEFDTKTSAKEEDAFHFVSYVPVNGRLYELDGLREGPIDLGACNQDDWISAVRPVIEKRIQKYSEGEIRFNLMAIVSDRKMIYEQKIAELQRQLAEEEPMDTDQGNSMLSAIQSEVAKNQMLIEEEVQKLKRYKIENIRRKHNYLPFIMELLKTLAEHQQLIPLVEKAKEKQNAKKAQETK
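Reagent: Ub-AMC substrate; assay system: Proteasome-associated human UCH37 deubiquitinase; controls: no-proteasome and no-compound wells; read-out: % inhibition of Ub-AMC cleavage fluorescence; timing: 30 min preincubation with enzyme, 25 min cleavage at room temperature; signal: AMC fluorescence from Ub-AMC cleavage, excitation 355 nm, emission 460 nm; buffer or medium: Tris-HCl pH 7.4 plus ovalbumin, ATP-MgCl2, DTT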
PAFAH2 FP inh: inhibitors of human PAFAH2; Q99487; recombinant PAFAH2, FP-rhodamine activity probe, fluorescence polarization; inhibition, % at 3.39 µM; 0.99% of 340,000 active; AID 492956;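 active = inhibition above the mean over all tested compounds plus 3 SD, cut at about 30% in these data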;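 note: inhibitors block probe labeling of enzyme so polarization drops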
Numbers stand for hits; i = inactive; nt = no result given; ! = not confirmed by another sample. An excerpt weighted towards active compounds, which were near 4.8% of everything screened.

SMILES | PAFAH1B2 inh | pPAFAH FP inh | PAFAH1B3 FP inh | NR3A LBD binder | UCH37 inh | PAFAH2 FP inh
COc1ccc(-n2nnnc2SCC(=O)c2ccc(O)c(O)c2)cc1 | i | 29.8 | i | i | i | i
Cc1nc(N2CCOCC2)c2cc(-c3ccccc3)sc2n1 | i | i | i | i | i | i
Cc1[nH]c2ccc(-c3nnc(SCC(=O)c4ccc(F)cc4)o3)cc2c1C | i | i | i | 29.1 | i | i
N[C@@H](Cc1ccc(O)c(O)c1)C(=O)O | i | nt | i | i | i | i
CC(=O)Nc1ccc(S(=O)(=O)Nc2cccc(-c3nc4ccccc4o3)c2)cc1 | i | i | i | 12 | i | i
O=C(Nc1nc2ccc(S(=O)(=O)N3CCCCC3)cc2s1)c1ccncc1 | 30.1 | i | i | i | i | i
Cc1ccc(/C=N/N2C(=S)SC(C)(C)C2N(O)C(=O)Nc2ccc([N+](=O)[O-])cc2)cc1 (centres undefined) | i | i | i | 12.4 | nt | i
Oc1c(-c2cc(-c3ccco3)[nH]n2)ccc2ccccc12 | i | i | i | 21 | i | i
CC(OC(=O)c1cccc(S(=O)(=O)Nc2cccc(C(F)(F)F)c2)c1)C(=O)Nc1ccc2c(c1)OCCO2 (centres undefined) | i | i | i | 25.6 | i | i
O=C(N/N=C/c1ccc[nH]1)c1cc2ccccc2cc1O | i | 25 | i | 11 | nt | i
CCc1sc(C(=O)Nc2ccc3c(c2)OCO3)cc1C | i | 25 | i | i | i | i
O=C(Nc1ccc(Oc2cccnc2)cc1)C1CCCCN1Cc1ccc(CO)o1 (centres undefined) | i | i | i | 10.0 | i | i
CC(=O)Nc1ccc(-c2csc(Nc3cc(C)ccn3)n2)cc1 | i | i | i | 24.7 | i | i
CCOc1ccc(OCCOCCOc2ccccc2Cl)cc1 | i | i | i | 18 | i | i
CN(C)S(=O)(=O)c1ccc(-c2csc(N/N=C/c3ccc(O)cc3)n2)cc1 | i | i | i | 22.5 | nt | i
O=C(CSc1ccccc1C(=O)O)NC1CCCCCC1 | i | i | i | i | i | i
O=C(C[n+]1ccccc1)NN=Cc1ccc(Cl)c(Cl)c1 | nt | nt | nt | nt | i | nt
COc1ccc(NC(=S)Nc2ccc(C)c(Cl)c2)cc1OC | i | i | i | 13 | i | i
Cc1ccc(S(=O)(=O)N2CCOCC2)cc1NC(=O)COC(=O)c1cncc(Br)c1 | i | i | i | i | i | i
Cc1c(C)c2ccc(OCC(=O)N[C@@H](Cc3ccccc3)C(=O)O)cc2oc1=O | i | i | i | i | i | i
COc1ccc(C=NNc2ccc([N+](=O)[O-])cc2)cc1Cn1cc([N+](=O)[O-])cn1 | nt | nt | nt | nt | i | nt
COc1cc(C=NNc2ncc(C(F)(F)F)cc2Cl)cc(OC)c1OC | nt | nt | nt | nt | i | nt
CC(=O)Nc1ccc(S(=O)(=O)Nc2nc3cc4c(cc3nc2Cl)OCCO4)cc1 | i | i | i | i | i | i
O=C(Nc1cnn(Cc2ccc(Cl)cc2Cl)c1)c1cc(-c2cccs2)on1 | i | i | i | i | i | i
Fc1ccc(NC(=S)N/N=C/c2cccc(Br)c2)c(F)c1 | i | i | i | 32 | nt | i
SMILES | PAFAH1B2 inh | pPAFAH FP inh | PAFAH1B3 FP inh | NR3A LBD binder | UCH37 inh | PAFAH2 FP inh
O=C(Nc1c(C(=O)c2ccccc2)oc2ccccc12)c1cc(-c2ccccc2O)n[nH]1 | i | i | i | 28.4 | nt | i
Cn1nccc1C(=O)Nc1ccn(C23CC4CC(CC(C4)C2)C3)n1 | 24.4 | i | i | i | i | i
O=C1C2CCCN2C(=O)N1CCCN1CCN(c2ccc([N+](=O)[O-])cc2)CC1 (centres undefined) | i | 29 | i | i | i | i
CCOC(=O)c1ccc(-c2ccc(C=NNC(=O)CN(c3cccc(C)c3)S(C)(=O)=O)o2)cc1 | nt | nt | nt | nt | i | nt
Cc1ccc(C(=O)NC2CCCCCCC2)cc1S(=O)(=O)N1CCOCC1 | i | nt | i | 34 | i | i
CSCCC(NS(=O)(=O)c1ccccc1F)C(=O)N1CCCCCC1 (centres undefined) | i | i | i | i | i | i
COc1ccc(C=NNC(=O)c2ccc(N)cc2)cc1Cn1cc([N+](=O)[O-])cn1 | nt | nt | nt | nt | i | nt
Cc1ccc(C=Nn2cnc3sc(-c4ccccc4)cc3c2=O)o1 | nt | nt | nt | nt | i | nt
Cc1sc2ncnc(SCC(=O)N3CCCCC3)c2c1C | i | i | i | i | i | i
CC(=O)NS(=O)(=O)c1ccc(NS(=O)(=O)c2ccc3ccccc3c2)cc1 | 29 | i | i | i | i | i
O=c1cc(-c2ccccc2)c2c(O)cc(O)cc2o1 | i | i | i | i | i | i
COc1cc(C(=O)Nc2ccncc2)cc(OC)c1OC | i | i | i | i | i | i
COc1cc(C=NNC(=O)c2cc(-c3cccn3C)n[nH]2)cc(OC)c1OC | nt | nt | nt | nt | i | nt
COc1ccc(/C=C2\CCCC3C2=NN(C(=O)c2scnc2C)C3c2ccc(OC)c(OC)c2)cc1OC (centres undefined) | i | i | i | 11 | i | i
COc1cc(NC(=O)CSc2ncnc3scc(-c4ccccc4)c23)c(C(=O)O)cc1OC | i | 30.9 | i | i | i | i
O=C(OCc1nnc(-c2cccs2)o1)c1cccnc1Cl | i | i | i | i | i | i
CCOC(=O)c1cnc(SC)nc1Oc1cccc(NC(=O)c2ccc(C)cc2)c1 | i | i | i | 17 | i | i
CC(=NNC(=O)c1ccc(CSc2nc(C)cc(C)n2)cc1)c1ccco1 | nt | nt | nt | nt | i | nt
Cc1ccc(C(=O)N/N=C\c2ccc(-c3ccc(Cl)cc3)o2)cn1 | i | i | i | 13 | nt | i
Cc1ccc(CN=c2c([N+](=O)[O-])nn(-c3ccc4c(c3)OCCO4)n2O)cc1 | i | i | i | 13.0 | i | i
O=C(C=Cc1ccco1)c1cc(Cl)ccc1O | i | nt | i | i | i | i
COc1ccccc1NS(=O)(=O)c1cccc(C(=O)OCC(=O)NC2CC2)c1 | i | i | i | i | i | i
CN(C)CCCNCCCNC(=O)c1ccco1 | i | i | i | 11! | i | i
O=C(COC(=O)c1ccccc1Br)NCc1cccs1 | i | i | i | i | i | i
O=C(ON=C1CCS(=O)(=O)c2sccc21)c1ccc(F)cc1 | nt | nt | nt | nt | i | nt
SMILES | PAFAH1B2 inh | pPAFAH FP inh | PAFAH1B3 FP inh | NR3A LBD binder | UCH37 inh | PAFAH2 FP inh
CN(C)c1ccc(/C=N/NC(=O)c2ccc(NC(=O)c3ccccc3)cc2)cc1 | i | i | i | 19 | nt | i
Cc1cccc(C(=O)O/N=C(\N)c2ccccn2)c1 | i | i | i | i | i | i
COc1cc(NC(=O)c2ccco2)c(C(=O)OCC(=O)c2c[nH]c3ccccc23)cc1OC | i | i | i | 14.1 | i | i
Cc1ccc(S(=O)(=O)NC(C)c2ccccc2)cc1[N+](=O)[O-] (centres undefined) | 24.5 | i | i | i | nt | i
Brc1ccc(NN=C(N=Nc2nn[nH]n2)c2ccccc2)cc1 | nt | nt | nt | nt | 22.0 | nt
COc1ccccc1-c1csc(NC(=O)c2ccc(N3C(=O)CCC3=O)cc2)n1 | i | i | i | 34.0 | i | i
Cn1c(=O)c(C(=O)c2ccccc2)c(O)c2ccccc21 | nt | i | nt | i | i | nt
CCCn1nnc(NC(=S)NC(=O)/C=C/c2ccco2)n1 | i | 26.3 | i | i | i | i
Cc1ncc(CO)c(C=NNC(=O)c2cc(Br)ccc2O)c1O | nt | nt | nt | nt | i | nt
COc1cccc(C=NNC(=S)Nc2cccc(S(=O)(=O)N(C)C)c2)c1 | nt | nt | nt | nt | i | nt
COc1cc(C=NNC(=O)CN(Cc2ccco2)S(=O)(=O)c2ccccc2)ccc1O | nt | nt | nt | nt | i | nt
